Assay results taken from ChEMBL document CHEMBL2346505, “Pyranoflavones: a group of small-molecule probes for exploring the active site cavities of cytochrome P450 enzymes 1A1, 1A2, and 1B1” (J Med Chem, 2013).
pIC50, pKi: −log10 of the molar value.

Tests used:
Format in all cases: ADME
Cytochrome P450 2B1 = molecular target: T1, Cytochrome P450 2B1 (Rattus norvegicus, UniProt P00176); assay: Inhibition of CYP2B1 (unknown origin)-mediated depentylation of resorufin pentyl ether after 5 mins by spectrofluorimetric analysis
T1 sequence (P00176 whole entry): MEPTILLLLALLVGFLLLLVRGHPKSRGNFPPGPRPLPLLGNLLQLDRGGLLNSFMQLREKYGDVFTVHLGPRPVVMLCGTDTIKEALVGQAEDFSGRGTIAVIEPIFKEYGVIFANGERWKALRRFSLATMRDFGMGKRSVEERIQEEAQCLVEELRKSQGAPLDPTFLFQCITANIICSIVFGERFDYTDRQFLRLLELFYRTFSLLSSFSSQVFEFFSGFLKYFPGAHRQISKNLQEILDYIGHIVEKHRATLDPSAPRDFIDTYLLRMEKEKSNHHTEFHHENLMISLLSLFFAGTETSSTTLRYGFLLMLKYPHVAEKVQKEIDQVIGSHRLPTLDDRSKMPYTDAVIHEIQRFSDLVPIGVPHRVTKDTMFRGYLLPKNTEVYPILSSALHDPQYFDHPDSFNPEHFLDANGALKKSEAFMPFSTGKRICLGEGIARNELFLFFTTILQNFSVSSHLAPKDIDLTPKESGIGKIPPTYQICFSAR
Summary of the method: (§1)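 Microsomal P450 (final 5 nM) in 0.1 M potassium phosphate pH 7.6 with MgCl2; resorufin ether or coumarin substrate final 5 μM from DMSO stock; inhibitor added in DMSO, DMSO alone for controls. Reaction started with NADPH regenerating system (NADP+, glucose 6-phosphate, G6P dehydrogenase) at 37 °C; product formation followed fluorimetrically as progress curves.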

Cytochrome P450 2A6 = molecular target: T2, Cytochrome P450 2A6 (Homo sapiens, UniProt P11509); assay: Inhibition of CYP2A6 (unknown origin)-mediated coumarin 7-hydroxylation after 5 mins by spectrofluorimetric analysis; summary of the method: as §1
T2 sequence (P11509 whole entry): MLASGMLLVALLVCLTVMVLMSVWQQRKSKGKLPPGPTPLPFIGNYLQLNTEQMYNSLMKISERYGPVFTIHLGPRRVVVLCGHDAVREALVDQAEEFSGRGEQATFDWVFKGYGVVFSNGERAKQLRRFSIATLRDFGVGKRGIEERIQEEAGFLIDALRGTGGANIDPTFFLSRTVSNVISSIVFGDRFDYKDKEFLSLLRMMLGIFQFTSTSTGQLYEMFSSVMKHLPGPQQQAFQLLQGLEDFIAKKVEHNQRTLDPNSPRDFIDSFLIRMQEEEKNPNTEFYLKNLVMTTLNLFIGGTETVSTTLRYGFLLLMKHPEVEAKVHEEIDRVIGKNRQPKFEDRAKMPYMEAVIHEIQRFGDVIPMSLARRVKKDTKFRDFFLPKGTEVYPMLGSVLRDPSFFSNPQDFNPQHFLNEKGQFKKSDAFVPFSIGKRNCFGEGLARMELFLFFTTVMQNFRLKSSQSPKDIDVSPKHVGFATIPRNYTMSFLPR

CYP1A2 / CYP1A1 = assay: Selectivity ratio of IC50 for CYP1A2 (unknown origin) to IC50 for CYP1A1 (unknown origin); conditions: human; read-out: Ratio IC50
Cytochrome P450 1B1 = molecular target: T3, Cytochrome P450 1B1 (Homo sapiens, UniProt Q16678); assay: Inhibition of CYP1B1 (unknown origin)-mediated deethylation of resorufin ethyl ether after 5 mins by spectrofluorimetric analysis; summary of the method: as §1
T3 sequence (Q16678 whole entry): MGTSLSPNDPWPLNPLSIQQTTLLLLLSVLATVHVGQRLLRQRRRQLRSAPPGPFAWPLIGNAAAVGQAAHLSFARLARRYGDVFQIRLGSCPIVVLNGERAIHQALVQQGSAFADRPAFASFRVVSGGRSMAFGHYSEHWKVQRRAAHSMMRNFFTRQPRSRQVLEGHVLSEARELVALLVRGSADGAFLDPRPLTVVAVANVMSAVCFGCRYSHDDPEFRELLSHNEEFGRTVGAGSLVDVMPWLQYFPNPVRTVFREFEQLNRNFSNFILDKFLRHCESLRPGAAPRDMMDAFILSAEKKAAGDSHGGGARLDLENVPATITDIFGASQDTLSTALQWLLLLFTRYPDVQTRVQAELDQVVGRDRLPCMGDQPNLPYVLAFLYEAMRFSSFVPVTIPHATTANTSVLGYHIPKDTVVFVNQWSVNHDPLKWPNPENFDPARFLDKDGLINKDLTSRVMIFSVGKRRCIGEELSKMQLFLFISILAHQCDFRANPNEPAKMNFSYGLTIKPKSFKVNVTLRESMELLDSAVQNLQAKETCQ

Cytochrome P450 1A2 [1] = molecular target: T4, Cytochrome P450 1A2 (Homo sapiens, UniProt P05177); assay: Inhibition of CYP1A2 (unknown origin)-mediated demethylation of resorufin methyl ether after 5 mins by spectrofluorimetric analysis; summary of the method: as §1
T4 sequence (P05177 whole entry): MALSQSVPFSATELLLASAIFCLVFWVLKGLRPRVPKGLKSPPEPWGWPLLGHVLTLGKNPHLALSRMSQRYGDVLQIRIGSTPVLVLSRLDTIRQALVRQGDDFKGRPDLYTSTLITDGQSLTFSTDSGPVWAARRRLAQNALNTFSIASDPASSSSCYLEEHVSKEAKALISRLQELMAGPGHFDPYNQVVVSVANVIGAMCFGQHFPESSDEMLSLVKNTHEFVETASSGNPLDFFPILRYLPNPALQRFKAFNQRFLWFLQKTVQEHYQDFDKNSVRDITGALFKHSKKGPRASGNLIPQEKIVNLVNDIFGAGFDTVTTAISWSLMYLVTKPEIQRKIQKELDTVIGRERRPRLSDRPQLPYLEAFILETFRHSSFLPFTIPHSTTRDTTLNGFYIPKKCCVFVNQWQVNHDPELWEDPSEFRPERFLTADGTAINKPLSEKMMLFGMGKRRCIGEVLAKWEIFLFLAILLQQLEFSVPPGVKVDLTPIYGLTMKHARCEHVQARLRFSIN

Cytochrome P450 1A1 [2] = molecular target: T5, Cytochrome P450 1A1 (Homo sapiens, UniProt P04798); assay: Inhibition of CYP1A1 (unknown origin)-mediated deethylation of resorufin ethyl ether after 5 mins by spectrofluorimetric analysis; summary of the method: as §1
T5 sequence (P04798 whole entry): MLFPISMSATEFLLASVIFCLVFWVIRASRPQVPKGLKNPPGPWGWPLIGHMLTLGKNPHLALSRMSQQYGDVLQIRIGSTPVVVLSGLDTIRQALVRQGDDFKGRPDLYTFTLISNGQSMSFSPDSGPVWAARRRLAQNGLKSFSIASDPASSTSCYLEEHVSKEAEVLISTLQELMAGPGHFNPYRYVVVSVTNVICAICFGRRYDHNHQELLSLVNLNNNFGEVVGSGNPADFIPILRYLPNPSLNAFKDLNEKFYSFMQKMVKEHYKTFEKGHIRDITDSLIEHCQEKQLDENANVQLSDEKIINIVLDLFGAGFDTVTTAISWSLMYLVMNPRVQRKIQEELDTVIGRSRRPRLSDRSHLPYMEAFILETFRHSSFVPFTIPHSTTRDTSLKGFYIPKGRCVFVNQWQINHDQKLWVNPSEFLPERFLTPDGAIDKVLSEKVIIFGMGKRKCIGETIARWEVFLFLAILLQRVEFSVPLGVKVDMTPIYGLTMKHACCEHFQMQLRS

CYP1A2 = molecular target: T6, CYP1A2 (Homo sapiens, UniProt P05177); assay: (§2) Irreversible inhibition of CYP1A2 (unknown origin)-mediated demethylation of resorufin methyl ether after 5 mins by spectrofluorimetric analysis; conditions: human, probe resorufin methyl ether
T6 sequence (P05177 whole entry): T4 sequence (P05177 whole entry)

Cytochrome P450 1A2 [3] = molecular target: T4, Cytochrome P450 1A2; assay: as §2
CYP1A1 = molecular target: T7, CYP1A1 (Homo sapiens, UniProt P04798); assay: (§3) Irreversible inhibition of CYP1A1 (unknown origin)-mediated deethylation of resorufin ethyl ether after 5 mins by spectrofluorimetric analysis; conditions: human, probe resorufin ethyl ether
T7 sequence (P04798 whole entry): T5 sequence (P04798 whole entry)

Cytochrome P450 1A1 [4] = molecular target: T5, Cytochrome P450 1A1; assay: as §3
Cytochrome P450 1A1 [5] = molecular target: T5, Cytochrome P450 1A1; assay: Inhibition of CYP1A1 (unknown origin)-mediated deethylation of resorufin ethyl ether at 0.1 uM after 5 mins by spectrofluorimetric analysis
Summary of the method: (§4)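 Fluorimetric dealkylation of resorufin ether (ethyl for 1A1/1B1, methyl for 1A2) by microsomal P450 (final 5 nM), substrate final 5 μM, in 0.1 M potassium phosphate pH 7.6 with MgCl2 at 37 °C. Reaction started with NADPH regenerating system. Test compound at 0.1 μM in DMSO; activity compared with DMSO-only control.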

Cytochrome P450 1A2 [6] = molecular target: T4, Cytochrome P450 1A2; assay: Inhibition of CYP1A2 (unknown origin)-mediated demethylation of resorufin methyl ether at 0.1 uM after 5 mins by spectrofluorimetric analysis; summary of the method: as §4
CYP1B1 = molecular target: T8, CYP1B1 (Homo sapiens, UniProt Q16678); assay: Inhibition of CYP1B1 (unknown origin) dealkylation activity at 0.1 uM after 5 mins by spectrofluorimetric analysis relative to control; summary of the method: as §4
T8 sequence (Q16678 whole entry): T3 sequence (Q16678 whole entry)

CYP1B1 over CYP1A2 = assay: Selectivity ratio for CYP1B1 (unknown origin) over CYP1A2 (unknown origin); conditions: human
Summary of the method: (§5)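 Ratio of IC50 values from fluorimetric dealkylation assays: resorufin ethyl ether deethylation (1A1, 1B1), resorufin methyl ether demethylation (1A2). Microsomal P450 5 nM final, substrate 5 μM final, 0.1 M potassium phosphate pH 7.6 with MgCl2, NADPH-regenerating system, 37 °C. Inhibitor 0.1–100 μM in DMSO. IC50s from progress curves, three independent experiments.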

CYP1B1 over CYP1A1 = assay: Selectivity ratio for CYP1B1 (unknown origin) over CYP1A1 (unknown origin); conditions: human; summary of the method: as §5

| Compound | pIC50 (Cytochrome P450 2B1) | pIC50 (Cytochrome P450 2A6) | inhibition (INH) (Cytochrome P450 1B1) | pIC50 (Cytochrome P450 1A2 [1]) | pIC50 (Cytochrome P450 1A1 [2]) | further results |
| --- | --- | --- | --- | --- | --- | --- |
| O=c1cc(-c2ccccc2)oc2ccc3c(c12)OCC=C3 | < 4.60 | < 4.60 | Active | 5.95 | 6.49 | selectivity ratio (CYP1A2 / CYP1A1): 3.5 |
| O=c1cc(-c2ccccc2)oc2ccc3c(c12)C=CCO3 | < 4.60 | < 4.60 | Active | 6.12 | 6.82 | selectivity ratio (CYP1A2 / CYP1A1): 5 |
| O=c1cc(-c2ccccc2)oc2c3c(ccc12)OCC=C3 | < 4.60 | < 4.60 | Active |  | 6.57 |  |
| O=c1cc(-c2ccc3c(c2)C=CCO3)oc2ccccc12 | 5.18 | < 4.60 | Active |  |  |  |
| C#CCOc1cc(O)c2c(=O)cc(-c3ccccc3)oc2c1 | < 4.60 | < 4.60 | Active | 7.05 | 6.46 |  |
| O=c1cc(-c2ccccc2)oc2c3c(cc(O)c12)OCC=C3 | < 4.60 | < 4.60 | Active |  | 6.96 |  |
| O=c1cc(-c2ccccc2)oc2cc3c(c(O)c12)C=CCO3 | < 4.60 | < 4.60 | Active |  |  |  |
| C#CCOc1cccc(-c2cc(=O)c3c(O)cccc3o2)c1 | 5.39 | < 4.60 | Active |  |  | kinact at 5 min (CYP1A2): 0.000367 s⁻¹; pKi (Cytochrome P450 1A2 [3]): 7.15; kinact at 5 min (CYP1A1): 0.00317 s⁻¹; pKi (Cytochrome P450 1A1 [4]): 6.89 |
| O=c1cc(-c2cccc3c2C=CCO3)oc2cccc(O)c12 | < 4.60 | < 4.60 | Active |  |  |  |
| O=c1cc(-c2ccc3c(c2)OCC=C3)oc2cccc(O)c12 | < 4.60 | < 4.60 | Active |  |  |  |
| C#CCOc1ccc(-c2cc(=O)c3c(O)cccc3o2)cc1 | < 4.60 | < 4.60 | Active | < 4.70 |  | inhibition (INH) (Cytochrome P450 1A1 [5]): Not Active; inhibition (INH) (Cytochrome P450 1A2 [6]): Not Active; inhibition at 5 min, 0.1 µM (CYP1B1): 50%; selectivity ratio (CYP1B1 over CYP1A2): > 250; selectivity ratio (CYP1B1 over CYP1A1): 100 |
| O=c1cc(-c2ccc3c(c2)C=CCO3)oc2cccc(O)c12 | < 4.60 | < 4.60 | Active |  |  |  |
| C#CCOc1ccc(-c2cc(=O)c3c(ccc4ccccc43)o2)cc1 |  |  |  | 6.22 | 7.39 | selectivity ratio (CYP1A2 / CYP1A1): 5 |
| O=c1cc(-c2cccc3c2C=CCO3)oc2ccccc12 [2'H,4H-[2,5'-BICHROMEN]-4-ONE] | 5.15 | < 4.60 | Active |  |  |  |
| O=c1cc(-c2cccc3c2OCC=C3)oc2ccccc12 [2'H,4H-[2,8'-BICHROMEN]-4-ONE] | 5.20 | < 4.60 | Active |  |  |  |
| O=c1cc(-c2ccccc2)oc2c1ccc1ccccc12 [ALPHA-NAPHTHOFLAVONE] | 4.89 | < 4.60 | Active |  | 7.37 |  |
| O=c1cc(-c2ccccc2)oc2ccc3ccccc3c12 [BETA-NAPHTHOFLAVONE] | < 4.60 | < 4.60 | Active | 6.33 | 7.27 | selectivity ratio (CYP1A2 / CYP1A1): 5 |
| O=c1cc(-c2ccccc2)oc2cc(O)cc(O)c12 [CHRYSIN] | < 4.60 | < 4.60 | Active |  |  |  |
